Calls of active or inactive are those of the source. No cut-off for these calls is given here.

In ChEMBL document CHEMBL6083228, “A novel hydrophobic tag leads to the efficient degradation of programmed death-ligand 1” (RSC Med Chem, 2024) one finds Activity data, which are given here for 33 compounds.

The target of assay [1] is Programmed cell death 1 ligand 1 (Homo sapiens) (UniProt Q9NZQ7). Description: Induction of hydrophobic tag tethering degradation of PD-L1 in human NCI-H460 cells at 10 uM incubated for 24 hrs by Western blot analysis. Format: cell-based. In a few lines: (§1)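 Cells seeded at 1×10^6 per well, incubated overnight, then exposed to DMSO or compound for 24 h. RIPA lysates were denatured at 100 °C for 15 min in SDS-PAGE loading buffer and run on 10% SDS-PAGE. Blots were probed overnight at 4 °C with anti-PD-L1 (1:1000), then a secondary (1:5000), with ECL detection. Bands were semi-quantified by densitometry.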
Chain of Programmed cell death 1 ligand 1 (Homo sapiens) (Q9NZQ7 whole entry): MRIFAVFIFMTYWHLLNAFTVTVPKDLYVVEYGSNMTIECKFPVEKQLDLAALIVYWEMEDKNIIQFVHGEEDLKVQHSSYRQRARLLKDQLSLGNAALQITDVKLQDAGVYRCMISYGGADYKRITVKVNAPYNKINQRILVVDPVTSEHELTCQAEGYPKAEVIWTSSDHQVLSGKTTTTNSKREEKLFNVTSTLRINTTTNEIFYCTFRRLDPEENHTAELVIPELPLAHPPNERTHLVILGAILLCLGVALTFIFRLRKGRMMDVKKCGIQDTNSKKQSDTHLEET
In general terms: In western blotting, separated proteins are transferred to a membrane and probed.

The test system of assay [2] is NCI-H460. The experiment in a line: Cytotoxicity against human NCI-H460 cells at 10 uM incubated for 24 to 72 hrs by MTT assay. As to conditions: time 24-72 hrs. In kind it is functional, cell-based. Summed up:
(§2)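 NCI-H460 cells seeded at 4×10^3 per well in complete RPMI-1640 (10% FBS, 37 °C, 5% CO2), left 24 h, then given DMSO or compound in DMSO. MTT (5 mg mL⁻¹ in PBS) added after 24, 48 and 72 h exposure, 4 h further; formazan dissolved in isopropanol, absorbance at 570 nm. Triplicate; viability relative to DMSO group (100%).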
(Tetrazolium dyes change colour on reduction, which living cells bring about.)

The target of assay [3] is Programmed cell death 1 ligand 1 (Homo sapiens) (UniProt Q9NZQ7). Description: Induction of hydrophobic tag tethering degradation of PD-L1 in human NCI-H460 cells incubated for 24 hrs by Western blot analysis. As to conditions: dose 1-10 µM. Format: cell-based. Summed up: as §1
The target is the same in assay [4]. Description: Induction of hydrophobic tag tethering degradation of PD-L1 in human NCI-H460 cells at 1 to 10 uM incubated for 24 hrs by Western blot analysis. Format: cell-based. As to conditions: dose 1-10 µM. In a few lines: as §1
Assay [5] has as its system NCI-H460. The experiment in a line: Cytotoxicity against human NCI-H460 cells at 0.5 to 10 uM incubated for 24 to 72 hrs by MTT assay. In kind it is functional, cell-based. As to conditions: dose 0.5-10 µM, time 24-72 hrs. In a few lines:
as §2

The target in assay [6] is Programmed cell death 1 ligand 1 (Homo sapiens) (UniProt Q9NZQ7). The experiment in a line: Induction of hydrophobic tag tethering degradation of PD-L1 in human HT-1080 cells incubated for 24 hrs by Western blot analysis. As to conditions: dose 1-10 µM. Format: cell-based. In a few lines:
as §1

For assay [7] the target is unchanged. Description: Induction of hydrophobic tag tethering degradation of PD-L1 in human NCI-H460 cells at 10 uM by Western blot analysis. Format: cell-based. Summed up: as §1
The target is the same in assay [8]. The experiment in a line: Induction of hydrophobic tag tethering degradation of PD-L1 in human NCI-H460 cells at 10 uM incubated for 24 hrs in presence of MG132 by Western blot analysis. In kind it is cell-based.
Assay [9] has the same target. Description: Induction of hydrophobic tag tethering degradation of PD-L1 in human NCI-H460 cells by immunofluorescence analysis. In kind it is cell-based. Summed up: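 NCI-H460 cells exposed to compound at various concentrations were fixed in 4% paraformaldehyde for 15 min at room temperature and blocked with 0.5% BSA for 1 h. Anti-PD-L1 (1:200) was applied overnight at 4 °C, then Alexa Fluor 555 donkey anti-rabbit (1:1000) for 30 min in the dark. Nuclei were stained with DAPI and cells imaged by confocal microscopy.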

`Cc1c(COc2ccc(CNCCOCCOCCOCCC(=O)NN3CCN(C(c4ccc(F)cc4)c4ccc(F)cc4)CC3)cn2)cccc1-c1ccccc1`: the outcome in [1] was inactive.

For the compound `Cc1c(COc2ccc(CNCCOCCOCCOCCOCCOCCC(=O)NC(C3CCCCC3)C3CCCCC3)cn2)cccc1-c1ccccc1`, the outcome in assay [1] was inactive.

With `Cc1c(-c2ccccc2)cccc1-c1ccc(CNCCOCCOCCC(=O)NC(c2ccccc2)c2ccc(C(F)(F)F)cc2)cn1` (centres undefined), the result in [1] was inactive.

For the compound `Cc1c(COc2ccc(CNCCOCCOCCOCCOCCOCCC(=O)NCCNC(=O)C(C)c3ccc(CC(C)C)cc3)cn2)cccc1-c1ccccc1` (centres undefined), the result in [1] was inactive.

Take `Cc1c(COc2ccc(CNCCOCCOCCC(=O)NN3CCN(C(c4ccc(F)cc4)c4ccc(F)cc4)CC3)cn2)cccc1-c1ccccc1`: the Activity result in assay [2] was “Active; Exhibited Mild Cytotoxicity”; in assay [3], “Dose-dependent-effect”. Also, the result in [1] was Active.

Regarding `Cc1c(COc2ccc(CNCCOCCOCCOCCOCCC(=O)NC34CC5CC(CC(C5)C3)C4)cn2)cccc1-c1ccccc1`, the outcome in assay [1] was inactive.

As for `Cc1c(COc2ccc(CNCCOCCOCCC(=O)NC(c3ccccc3)c3ccccc3)cn2)cccc1-c1ccccc1`, the Activity entry in assay [4] is listed as “Active; Exhibited Mild Degradation Potency”. Further, the result in assay [1] was Active.

Regarding `Cc1c(COc2ccc(CNCCOCCOCCC(=O)NC(c3ccccc3)c3ccc(C(F)(F)F)cc3)cn2)cccc1-c1ccccc1` (centres undefined), in assay [1], the outcome was inactive.

With `Cc1c(COc2ccc(CNCCOCCOCCOCCOCCOCCC(=O)NC34CC5CC(CC(C5)C3)C4)cn2)cccc1-c1ccccc1`, the result in assay [1] was Active.

Turning to `Cc1c(COc2ccc(CNCCOCCOCCOCCOCCOCCC(=O)NC(c3ccccc3)c3ccccc3)cn2)cccc1-c1ccccc1`, the result in assay [1] was inactive.

With `Cc1c(COc2ccc(CNCCOCCOCCOCCC(=O)NC34CC5CC(CC(C5)C3)C4)cn2)cccc1-c1ccccc1`, the result in [1] was inactive.

For the compound `Cc1c(COc2ccc(CNCCOCCOCCOCCOCCC(=O)NCCNC(=O)C(C)c3ccc(CC(C)C)cc3)cn2)cccc1-c1ccccc1` (centres undefined), in assay [1], the result was inactive.

Regarding `Cc1c(-c2ccccc2)cccc1-c1ccc(CNCCOCCOCCC(=O)NC(c2ccc(F)cc2)c2ccc(F)cc2)cn1`, in assay [1], the outcome was inactive.

Consider `Cc1c(COc2ccc(CNCCOCCOCCOCCC(=O)NC(C3CCCCC3)C3CCCCC3)cn2)cccc1-c1ccccc1`, for which, in [1], the outcome was inactive.

As for `Cc1c(-c2ccccc2)cccc1-c1ccc(CNCCOCCOCCOCCOCCC(=O)NC(c2ccc(F)cc2)c2ccc(F)cc2)cn1`, in assay [1], the outcome was inactive.

On to `Cc1c(COc2ccc(CNCCOCCOCCC(=O)NC34CC5CC(CC(C5)C3)C4)cn2)cccc1-c1ccccc1`, for which the outcome in assay [1] was inactive.

For `Cc1c(-c2ccccc2)cccc1-c1ccc(CNCCOCCOCCOCCC(=O)NC(c2ccc(F)cc2)c2ccc(F)cc2)cn1`, the result in assay [1] was inactive.

With `Cc1c(COc2ccc(CNCCOCCOCCOCCOCCC(=O)NC(c3ccccc3)c3ccccc3)cn2)cccc1-c1ccccc1`, in [1], the outcome was Active.

Turning to `Cc1c(-c2ccccc2)cccc1-c1ccc(CNCCOCCOCCC(=O)NN2CCN(C(c3ccc(F)cc3)c3ccc(F)cc3)CC2)cn1`, the Activity result was “Not active; Exhibited Almost No Cytotoxicity” in [5]; “Dose-dependent-effect” in assay [6]; “Time-dependent-effect; Almost No Degradation Activity Observed For 72 Hrs” in assay [7]; “Not active; Result Indicates That Degradation Of Pd-L1 Occurs Through Proteosome Pathway” in assay [8]; “Dose-dependent-effect” in assay [9]; “Dose-dependent-effect” in assay [3]. Further, in [1], the result was Active.

For `Cc1c(COc2ccc(CNCCOCCOCCOCCOCCC(=O)NC(C3CCCCC3)C3CCCCC3)cn2)cccc1-c1ccccc1`, the outcome in assay [1] was inactive.

For `Cc1c(COc2ccc(CNCCOCCOCCC(=O)NC(C3CCCCC3)C3CCCCC3)cn2)cccc1-c1ccccc1`, the outcome in assay [1] was inactive.

For the compound `Cc1c(COc2ccc(CNCCOCCOCCOCCC(=O)NCCNC(=O)C(C)c3ccc(CC(C)C)cc3)cn2)cccc1-c1ccccc1` (centres undefined), the result in [1] was inactive.

`Cc1c(-c2ccccc2)cccc1-c1ccc(CNCCOCCOCCOCCC(=O)NC(c2ccccc2)c2ccc(C(F)(F)F)cc2)cn1` (centres undefined): the result in assay [1] was inactive.

Regarding `Cc1c(COc2ccc(CNCCOCCOCCC(=O)NCCNC(=O)C(C)c3ccc(CC(C)C)cc3)cn2)cccc1-c1ccccc1` (centres undefined), the outcome in assay [1] was inactive.

As to `Cc1c(-c2ccccc2)cccc1-c1ccc(CNCCOCCOCCOCCC(=O)NC(c2ccccc2)c2ccccc2)cn1`, in assay [1], the outcome was Active.

`Cc1c(COc2ccc(CNCCOCCOCCOCCC(=O)NC(c3ccccc3)c3ccccc3)cn2)cccc1-c1ccccc1`: the Activity entry in assay [4] is on record as “Active; Exhibited Mild Degradation Potency”. Further, the result in [1] was Active.

Take `Cc1c(-c2ccccc2)cccc1-c1ccc(CNCCOCCOCCC(=O)NC(c2ccccc2)c2ccccc2)cn1`: the outcome in [1] was inactive.

`Cc1c(-c2ccccc2)cccc1-c1ccc(CNCCOCCOCCOCCOCCC(=O)NN2CCN(C(c3ccc(F)cc3)c3ccc(F)cc3)CC2)cn1`: the result in assay [1] was inactive.

For `Cc1c(COc2ccc(CNCCOCCOCCOCCOCCC(=O)NN3CCN(C(c4ccc(F)cc4)c4ccc(F)cc4)CC3)cn2)cccc1-c1ccccc1`, the outcome in [1] was inactive.

Turning to `Cc1c(-c2ccccc2)cccc1-c1ccc(CNCCOCCOCCOCCOCCC(=O)NC(c2ccccc2)c2ccccc2)cn1`, in [1], the result was Active.

Consider `Cc1c(-c2ccccc2)cccc1-c1ccc(CNCCOCCOCCOCCOCCC(=O)NC(c2ccccc2)c2ccc(C(F)(F)F)cc2)cn1` (centres undefined), for which, in [1], the outcome was inactive.

Take `Cc1c(-c2ccccc2)cccc1-c1ccc(CNCCOCCOCCOCCC(=O)NN2CCN(C(c3ccc(F)cc3)c3ccc(F)cc3)CC2)cn1`: the Activity result in assay [5] is “Not active; Exhibited Almost No Cytotoxicity”; in assay [6] it was “Dose-dependent-effect”; in assay [7] it was “Time-dependent-effect; Almost No Degradation Activity Observed For 72 Hrs”; in [8] it was “Not active; Result Indicates That Degradation Of Pd-L1 Occurs Through Proteosome Pathway”; in [9], “Dose-dependent-effect”; in assay [3] it was “Dose-dependent-effect”. For the same compound, in assay [1], the result was Active.

For `Cc1c(COc2ccc(CNCCOCCOCCOCCOCCC(=O)NC(c3ccccc3)c3ccc(C(F)(F)F)cc3)cn2)cccc1-c1ccccc1` (centres undefined), in assay [1], the result was inactive.
